The subject of series [1] is Danio rerio. As to the kind of experiment: In vivo agonist activity at human GFP-tagged PPARgamma in transgenic zebrafish assessed as increase in GFP expression in tail bud at 0.1 uM measured after 14 hrs by microscopy.
Series [2] has as its target T1, Peroxisome proliferator-activated receptor gamma (Homo sapiens) (UniProt P37231).
T1 sequence (whole entry): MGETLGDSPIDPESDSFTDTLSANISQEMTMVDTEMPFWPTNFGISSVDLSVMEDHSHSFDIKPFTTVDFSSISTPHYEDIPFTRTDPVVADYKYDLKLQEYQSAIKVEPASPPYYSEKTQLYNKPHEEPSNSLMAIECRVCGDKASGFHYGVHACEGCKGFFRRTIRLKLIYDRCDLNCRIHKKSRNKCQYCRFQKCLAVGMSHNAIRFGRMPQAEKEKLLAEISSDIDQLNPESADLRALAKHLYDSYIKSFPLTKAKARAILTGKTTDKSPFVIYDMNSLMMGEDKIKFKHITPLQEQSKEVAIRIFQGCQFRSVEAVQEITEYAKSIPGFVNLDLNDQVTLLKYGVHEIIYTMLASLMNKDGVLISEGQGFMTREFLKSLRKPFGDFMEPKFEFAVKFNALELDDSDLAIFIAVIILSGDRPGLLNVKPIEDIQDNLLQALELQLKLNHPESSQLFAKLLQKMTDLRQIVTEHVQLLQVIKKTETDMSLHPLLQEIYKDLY
The following applies: dose 50.0 µM.

Series [3] addresses T1, Peroxisome proliferator-activated receptor gamma (Homo sapiens). As to the kind of experiment: Stabilization of human PPARgamma LBD assessed as change in melting temperature at 50 uM by thermal shift assay.
For series [4], the target named is T2, Peroxisome proliferator-activated receptor delta (Homo sapiens) (UniProt Q03181).
T2 sequence (whole entry): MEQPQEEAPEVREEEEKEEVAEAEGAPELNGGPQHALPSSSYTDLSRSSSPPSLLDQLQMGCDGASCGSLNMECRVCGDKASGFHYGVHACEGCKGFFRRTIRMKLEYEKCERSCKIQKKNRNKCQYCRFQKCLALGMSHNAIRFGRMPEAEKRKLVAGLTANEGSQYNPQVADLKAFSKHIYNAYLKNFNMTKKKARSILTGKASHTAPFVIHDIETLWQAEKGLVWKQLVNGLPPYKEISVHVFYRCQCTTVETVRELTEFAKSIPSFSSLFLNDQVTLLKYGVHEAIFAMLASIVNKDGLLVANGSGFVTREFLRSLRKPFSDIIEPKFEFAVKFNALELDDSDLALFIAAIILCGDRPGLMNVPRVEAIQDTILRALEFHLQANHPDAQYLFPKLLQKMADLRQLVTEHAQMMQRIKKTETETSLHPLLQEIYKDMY
As to the kind of experiment: Stabilization of human PPARdelta LBD assessed as change in melting temperature at 50 uM by thermal shift assay. An outline of the steps:
(§1)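 Purified hPPAR LBD at 1 mg/mL (∼25 μM) with ligand (α-LBD at 25 μM; γ- and δ-LBD at 50 μM). Static light scattering at 473 nm from 25 to 70 °C in 0.5 °C steps, 1 °C/min. Tm from four-parameter fit; ΔTm relative to DMSO; mean ± SEM, N = 3.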

In series [5] the target is T3, Peroxisome proliferator-activated receptor alpha (Homo sapiens) (UniProt Q07869).
T3 sequence (whole entry): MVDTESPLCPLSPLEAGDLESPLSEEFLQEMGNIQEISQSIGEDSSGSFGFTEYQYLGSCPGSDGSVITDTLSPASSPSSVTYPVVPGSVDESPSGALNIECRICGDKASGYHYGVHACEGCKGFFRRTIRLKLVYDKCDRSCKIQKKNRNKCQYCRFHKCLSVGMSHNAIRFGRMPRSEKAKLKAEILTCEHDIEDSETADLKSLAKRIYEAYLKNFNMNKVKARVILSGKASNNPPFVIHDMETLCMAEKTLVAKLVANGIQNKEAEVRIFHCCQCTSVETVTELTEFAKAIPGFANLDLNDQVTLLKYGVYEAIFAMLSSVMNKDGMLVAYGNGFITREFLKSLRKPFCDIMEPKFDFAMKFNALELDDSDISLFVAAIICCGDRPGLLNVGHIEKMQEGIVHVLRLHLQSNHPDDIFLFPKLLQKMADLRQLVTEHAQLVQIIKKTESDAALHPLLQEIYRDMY
As to the kind of experiment: Agonist activity at human PPARalpha transfected in HEK293 cells assessed as relative luciferase unit at 50 uM measured after 16 hrs by luciferase reporter gene assay. Type of series: cell-based. The following applies: filed as agonist. Summed up: (§2)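 GAL4-hPPAR (α or γ) plus UAS-luciferase and β-galactosidase transiently co-transfected into HEK293 cells, then treated with 50 μM compound for 16 h. RLU = luciferase/β-galactosidase × time, vehicle (DMSO) set to 1. Mean ± SD, N = 3; one-way ANOVA with Holm–Šidák vs vehicle.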
(A reporter such as luciferase makes a cellular process visible.)

For series [6], the target named is T4, Peroxisome proliferator-activated receptor alpha (Homo sapiens, UniProt Q07869).
T4 sequence (Q07869 whole entry): T3 sequence (whole entry)
As to the kind of experiment: Agonist activity at human PPARalpha expressed in HEK293 cells by luciferase/beta-galactosidase reporter gene assay. Type of series: cell-based. An outline of the steps:
(§3)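 HEK293 cells in charcoal-stripped FBS, calcium phosphate co-transfected with GAL4-hPPAR LBD fusion, UAS-luciferase and β-galactosidase. Ligand added 6–8 h post transfection, full dose–response, harvested 14–16 h later. Luciferase normalized to β-galactosidase.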

The target in series [7] is T5, Peroxisome proliferator-activated receptor gamma (Homo sapiens, UniProt P37231).
T5 sequence (P37231 whole entry): T1 sequence (whole entry)
As to the kind of experiment: Agonist activity at human PPARgamma expressed in HEK293 cells by luciferase/beta-galactosidase reporter gene assay. It is filed as cell-based. An outline of the steps:
as §3

For the next series, the system named is HEK293. As to the kind of experiment: Cytotoxicity against HEK293 cells at 25 uM by MTT assay. It is filed as toxicity, cell-based. The following applies: human, hek293, 264 h, time 11 day. An outline of the steps:
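MTT assay in HEK293 cells with compounds dosed at 25 μM.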
(In general: Tetrazolium dyes change colour on reduction, which living cells bring about.)

Series [8] addresses T6, Peroxisome proliferator-activated receptor alpha (Mus musculus) (UniProt P23204).
T6 sequence (whole entry): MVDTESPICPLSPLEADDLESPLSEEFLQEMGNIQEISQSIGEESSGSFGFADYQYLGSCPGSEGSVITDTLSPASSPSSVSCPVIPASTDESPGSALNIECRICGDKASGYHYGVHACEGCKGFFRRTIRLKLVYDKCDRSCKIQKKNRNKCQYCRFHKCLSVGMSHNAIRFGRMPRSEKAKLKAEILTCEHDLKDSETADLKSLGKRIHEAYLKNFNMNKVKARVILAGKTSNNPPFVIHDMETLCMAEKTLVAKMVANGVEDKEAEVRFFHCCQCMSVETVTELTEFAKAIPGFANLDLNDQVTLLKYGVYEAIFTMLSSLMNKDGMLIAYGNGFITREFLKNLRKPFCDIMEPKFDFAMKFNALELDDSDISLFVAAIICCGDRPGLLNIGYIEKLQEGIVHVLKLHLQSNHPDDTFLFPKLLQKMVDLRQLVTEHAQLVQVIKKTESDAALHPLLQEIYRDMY
As to the kind of experiment: Agonist activity at human PPARalpha in mouse hepatocytes assessed as induction of Fgf21 mRNA expression at 50 uM incubated for 16 hrs by quantitative real-time PCR analysis. Type of series: cell-based. The following applies: Hepatocyte, filed as agonist. An outline of the steps:
(§4)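 Collagenase-perfused mouse primary hepatocytes from WT mice, plated 2 h in attachment medium, overnight in M199 with 5% charcoal-stripped FBS and 1 nM insulin. Treated next day in serum-free M199 with 50 μM compound for 16 h. RNA qPCR (SYBR Green), comparative Ct method.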
In general terms: In qPCR the cycle at which signal appears reflects the starting amount.

The test system of a further series is Hepatocyte. As to the kind of experiment: Cytotoxicity against mouse primary hepatocytes at 25 uM by MTT assay. It is filed as toxicity, cell-based. The following applies: 264 h, time 11 day.
The target of series [9] is T2, Peroxisome proliferator-activated receptor delta (Homo sapiens). The following applies: HEK293, filed as agonist.
Series [10] addresses T6, Peroxisome proliferator-activated receptor alpha (Mus musculus). As to the kind of experiment: Agonist activity at human PPARalpha in mouse hepatocytes assessed as induction of fabp1 mRNA expression at 50 uM incubated for 16 hrs by quantitative real-time PCR analysis. Type of series: cell-based. The following applies: Hepatocyte, filed as agonist. An outline of the steps:
as §4

Series [11] concerns the target T3, Peroxisome proliferator-activated receptor alpha (Homo sapiens). As to the kind of experiment: Agonist activity at human PPARalpha expressed in HEK293 cells assessed as maximal activity by luciferase/beta-galactosidase reporter gene assay relative to GW7647. Type of series: cell-based. An outline of the steps:
as §3

Series [12] has as its target T1, Peroxisome proliferator-activated receptor gamma (Homo sapiens). As to the kind of experiment: Agonist activity at human PPARgamma transfected in HEK293 cells assessed as relative luciferase unit at 50 uM measured after 16 hrs by luciferase reporter gene assay. Type of series: cell-based. The following applies: filed as agonist. An outline of the steps:
as §2

In series [13] the target is T6, Peroxisome proliferator-activated receptor alpha (Mus musculus). As to the kind of experiment: Agonist activity at human PPARalpha in mouse hepatocytes assessed as induction of Pdk4 mRNA expression at 50 uM incubated for 16 hrs by quantitative real-time PCR analysis. It is filed as cell-based. The following applies: Hepatocyte, filed as agonist. Summed up:
as §4

Series [14] concerns the target T1, Peroxisome proliferator-activated receptor gamma (Homo sapiens). As to the kind of experiment: Agonist activity at human PPARgamma expressed in HEK293 cells assessed as maximal activity by luciferase/beta-galactosidase reporter gene assay relative to rosiglitazone. It is filed as cell-based. Summed up: as §3
In series [15] the target is T7, Peroxisome proliferator-activated receptor gamma (Mus musculus) (UniProt P37238).
T7 sequence (whole entry): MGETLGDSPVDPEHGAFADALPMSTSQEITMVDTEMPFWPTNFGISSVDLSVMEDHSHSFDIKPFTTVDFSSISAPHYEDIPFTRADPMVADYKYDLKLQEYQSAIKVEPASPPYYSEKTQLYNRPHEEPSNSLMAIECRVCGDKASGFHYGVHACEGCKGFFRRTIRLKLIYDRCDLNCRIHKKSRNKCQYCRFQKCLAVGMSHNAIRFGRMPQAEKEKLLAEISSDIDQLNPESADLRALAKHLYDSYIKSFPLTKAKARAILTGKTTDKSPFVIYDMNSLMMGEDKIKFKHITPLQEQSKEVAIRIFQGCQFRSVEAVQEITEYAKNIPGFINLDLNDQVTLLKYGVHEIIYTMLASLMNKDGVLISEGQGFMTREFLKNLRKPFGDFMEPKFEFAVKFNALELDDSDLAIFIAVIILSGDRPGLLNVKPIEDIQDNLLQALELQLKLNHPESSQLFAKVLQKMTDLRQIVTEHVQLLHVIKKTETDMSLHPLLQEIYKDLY
As to the kind of experiment: Agonist activity at human PPARgamma in mouse 3T3-L1 cells assessed as induction of adipogenic differentiation at 25 uM measured after 11 days by Oil Red O staining analysis. It is filed as cell-based. The following applies: filed as agonist, time 11.0 day. Summed up: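 3T3-L1 cells differentiated for 11 days (IBMX/dexamethasone/insulin induction, then insulin, then maintenance medium) with 25 μM compound or 10 μM rosiglitazone from day 0. Cells formalin-fixed and stained with 0.6% Oil Red O. Lipid quantified spectrophotometrically after dye extraction.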

For series [16], the system named is Danio rerio. As to the kind of experiment: In vivo agonist activity at human GFP-tagged PPARalpha in transgenic zebrafish assessed as increase in GFP expression in brain at 8.9 uM measured after 14 hrs by microscopy.
The nature of series [17]: Metabolic stability in C57BL/6 mouse liver microsomes assessed as parent compound remaining incubated for 120 mins. It is filed as ADME, Microsome. The following applies: read-out: Stability.
Series [18] addresses T3, Peroxisome proliferator-activated receptor alpha (Homo sapiens). As to the kind of experiment: Stabilization of human PPARalpha LBD assessed as change in melting temperature at 25 uM by thermal shift assay. Summed up:
as §1

In series [19] the target is T2, Peroxisome proliferator-activated receptor delta (Homo sapiens). As to the kind of experiment: Stabilization of human PPARdelta LBD assessed as change in melting temperature at 50 uM by thermal shift assay.
Series [20] is described as follows: Metabolic stability in C57BL/6 mouse liver microsomes assessed as half life. The following applies: time 2 min. Type of series: ADME, Microsome.

Active and inactive are the calls of the source. The calls are words filed in the database; no cut-off is given here.

This note sets out measurements from ChEMBL document CHEMBL5154715, “Phenolic Lipids Derived from Cashew Nut Shell Liquid to Treat Metabolic Diseases” (J Med Chem, 2022).

The ΔTm is the shift of the melting midpoint relative to a reference. A word on the EC50: it is the concentration that produces a half-maximal response. As usually defined, the half-life is the time in which the quantity being followed falls by half.

Consider `CN(CCOc1ccc(CC2SC(=O)NC2=O)cc1)c1ccccn1` (centres undefined), for which the outcome in the series on Danio rerio [1] was Active. In addition, the ΔTm in [2] and in series [3] was 5 °C in each case.

Consider `O=C(O)COc1ccc(SCC=C(c2ccc(Br)cc2)c2ccc(Br)cc2)cc1Cl`, for which the ΔTm in series [4] is 7.7 °C.

For `CCCCCCCCCCCCCCCc1cccc(OCC(=O)O)c1`, the result in series [5], in series [8], in series [10], in series [12] and in [13] was Active. In addition, the EC50 in series [6] came out at 1.1 µM; in series [7], 3.7 µM; in series [9], 10 µM. Moreover, the Activity entry is given as “Toxic” in the series on HEK293 and “Non-Toxic” with Hepatocyte. Besides, the Emax is 30% in series [11] and > 90% in series [14] (filed as agonist).

As to `CCCCCCCCCCCCCCCc1cccc(OC(C)(C)C(=O)OCC)c1`, the outcome (in series [15]; in [5]; in the series on Danio rerio [16]; in [12]) was Active. In addition, the EC50 in series [6] is 8.9 µM; in series [7] it was 3.9 µM. For the same molecule, the Emax stood at 5% in [11] and 30% in [14]. In [17], the remaining at 2 h is 78%. The ΔTm in series [18] is 0.6 °C; in [19] it was 0.5 °C; in [3] it was 0.2 °C. The half-life in series [20] stood at 5.58 h.
